The record followed here is ChEMBL document CHEMBL1138278, “Aromatic amide derivatives of 5,6-dimethoxy-2,3-dihydro-1H-inden(-1-yl)acetic acid as anti-inflammatory agents free of ulcerogenic liability” (Bioorg Med Chem Lett, 2007).

For data set [1], the system named is Rattus norvegicus. Nature of the data set: Antipyretic activity against LPS-induced pyresis in Wistar rat assessed as change in rectal temperature at 10 mg/kg, po after 4 hrs. It is filed as functional. In outline: (§1)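 Male Wistar rats (170 ± 20 g) dosed orally: test agents at 100 mg/kg, indomethacin and aspirin at 10 mg/kg and 100 mg/kg. Half an hour later, LPS in apyrogenic saline given at 100 µg/kg i.p. Rectal temperature taken by telethermometer probe immediately before LPS and hourly from 1 to 7 h after. Change in temperature reported; means ± SEM, n = 6.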

Data set [2] relates to Rattus norvegicus. Put plainly: Antipyretic activity against LPS-induced pyresis in Wistar rat assessed as change in rectal temperature at 10 mg/kg, po after 1 hr. Type of data set: functional. In outline: as §1
The subject of data set [3] is Mus musculus. Nature of the data set: Analgesic activity in Swiss Albino mouse assessed as inhibition of acetic acid-induced writhing responses at 10 mg/kg, po after 1 hr. Type of data set: functional. The gist of the method: (§2)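 Mice dosed orally; one hour later injected i.p. with 1% v/v acetic acid at 0.1 ml/10 g. Writhings counted over 15 min, starting five minutes after injection. Means ± SEM, n = 6; p < 0.05 versus control group.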
Background: An intraperitoneal irritant provokes the stretching counted in writhing tests.

Data set [4] concerns Rattus norvegicus. Nature of the data set: Antipyretic activity against LPS-induced pyresis in Wistar rat assessed as change in rectal temperature at 100 mg/kg, po after 2 hrs.
Data set [5] has as its system Rattus norvegicus. Nature of the data set: Antipyretic activity against LPS-induced pyresis in Wistar rat assessed as change in rectal temperature at 100 mg/kg, po after 6 hrs.
The subject of data set [6] is Rattus norvegicus. Put plainly: Antipyretic activity against LPS-induced pyresis in Wistar rat assessed as change in rectal temperature at 10 mg/kg, po after 3 hrs. It is filed as functional. In outline:
as §1

Data set [7] has as its system Rattus norvegicus. Nature of the data set: Antipyretic activity against LPS-induced pyresis in Wistar rat assessed as change in rectal temperature at 10 mg/kg, po after 5 hrs. It is filed as functional. The gist of the method: as §1
Data set [8] concerns Mus musculus. Nature of the data set: Analgesic activity in Swiss Albino mouse assessed as number of acetic acid-induced writhing at 100 mg/kg, po after 1 hr relative to control.
Data set [9] concerns Rattus norvegicus. Put plainly: Antipyretic activity against LPS-induced pyresis in Wistar rat assessed as change in rectal temperature at 100 mg/kg, po after 7 hrs.
The subject of data set [10] is Rattus norvegicus. Nature of the data set: Antiarthritic activity against adjuvant-induced arthritis in Wistar rat assessed as inhibition of paw edema at 10 mg/kg, po on day 3. Type of data set: functional. The note with it: 72 h. In outline: (§3)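 Male Wistar rats (160 ± 10 g) dosed orally once daily for 14 days, from the day before injecting 0.1 ml Freund's complete adjuvant into the subplantar surface of the right hind paw. Paw swelling, including the uninjected left paw, and body weight recorded. Means ± SEM, n = 6; p < 0.05 versus control.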

The test system of data set [11] is Rattus norvegicus. Nature of the data set: Antiinflammatory activity in Wistar rat assessed as inhibition of carrageenan-induced paw edema at 10 mg/kg, after 24 hrs. It is filed as functional. In outline: (§4)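 Male Wistar rats (170 ± 20 g) dosed orally: test agents at 100 mg/kg, reference at 10 mg/kg. One hour later, 0.1 ml of 1% carrageenan injected subplantar into the right hind paw.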
A general note: Carrageenan injected into the paw causes an acute inflammation.

In data set [12] the test system is Rattus norvegicus. Put plainly: Antipyretic activity against LPS-induced pyresis in Wistar rat assessed as change in rectal temperature at 100 mg/kg, po after 4 hrs. Type of data set: functional. The gist of the method:
as §1

For data set [13], the system named is Rattus norvegicus. Nature of the data set: Toxicity in 24 hrs fasted Wistar rat assessed as ulcer index at 30 mg/kg, po after 6 hrs. Type of data set: organism-based. Further details: dose 30 mg/kg, route oral. The note with it: in vivo. The gist of the method: (§5)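 Male Wistar rats (175 ± 25 g) fasted 24 h and dosed orally. Acute arm: test agents at 100 mg/kg, indomethacin at 30 mg/kg; rats killed after 6 h, stomachs opened along the greater curvature and scored for ulcers. Chronic arm: 14-day dosing, stomachs examined post mortem at the end of the arthritis study. Ulcer index means ± SEM, n = 4.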

The species entered for data set [14] is Rattus norvegicus. Put plainly: animal or person. The note with it: Wistar, 2 h, read-out: Inhibition.
Data set [15] relates to Rattus norvegicus. Nature of the data set: Antipyretic activity against LPS-induced pyresis in Wistar rat assessed as change in rectal temperature at 100 mg/kg, po after 2 hrs. It is filed as functional. In outline:
as §1

Data set [16] deals with Rattus norvegicus. Nature of the data set: Toxicity in 24 hrs fasted Wistar rat assessed as ulcer index […], po after 14 days. Type of data set: organism-based. Further details: route oral. The note with it: in vivo, 336 h. In outline:
as §5

Data set [17] concerns Rattus norvegicus. Nature of the data set: Antipyretic activity against LPS-induced pyresis in Wistar rat assessed as change in rectal temperature at 100 mg/kg, po after 3 hrs. It is filed as functional. In outline: as §1
The test system of data set [18] is Rattus norvegicus. Nature of the data set: Antiinflammatory activity in Wistar rat assessed as inhibition of carrageenan-induced paw edema at 10 mg/kg, after 6 hrs. Type of data set: functional. In outline:
as §4

In data set [19] the test system is Rattus norvegicus. Nature of the data set: Antipyretic activity against LPS-induced pyresis in Wistar rat assessed as change in rectal temperature at 100 mg/kg, po after 1 hr. Type of data set: functional. The gist of the method:
as §1

Data set [20] deals with Rattus norvegicus. Put plainly: Antiarthritic activity against adjuvant-induced arthritis in Wistar rat assessed as weight change at 10 mg/kg, po. It is filed as functional. The gist of the method: as §3
Data set [21] has as its system Rattus norvegicus. Put plainly: Antiinflammatory activity in Wistar rat assessed as inhibition of carrageenan-induced paw edema at 10 mg/kg, after 3 hrs. Type of data set: functional. In outline:
(§6)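 Male Wistar rats, 170 ± 20 g, dosed orally; 0.1 ml of 1% carrageenan injected into the right hind paw subplantar region 1 h after dosing. Paw volume read by plethysmometer at 0, 1, 2, 3, 4, 6 and 24 h after carrageenan. Percent inhibition of edema is calculated against the control group. n = 6, mean ± SEM.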

In data set [22] the test system is Mus musculus. Put plainly: Analgesic activity in Swiss Albino mouse assessed as inhibition of acetic acid-induced writhing responses at 100 mg/kg, po after 1 hr. It is filed as functional. The gist of the method:
as §2

Data set [23] has as its system Mus musculus. Put plainly: Analgesic activity in Swiss Albino mouse assessed as number of acetic acid-induced writhing at 100 mg/kg, po after 1 hr relative to control. Type of data set: functional. The gist of the method:
as §2

In data set [24] the test system is Rattus norvegicus. Nature of the data set: Antiinflammatory activity in Wistar rat assessed as inhibition of carrageenan-induced paw edema at 10 mg/kg, after 4 hrs. Type of data set: functional. In outline: as §6
Data set [25] deals with Rattus norvegicus. Put plainly: Antipyretic activity against LPS-induced pyresis in Wistar rat assessed as change in rectal temperature at 100 mg/kg, po after 6 hrs. It is filed as functional. The gist of the method: as §1
The test system of data set [26] is Rattus norvegicus. Nature of the data set: Antipyretic activity against LPS-induced pyresis in Wistar rat assessed as change in rectal temperature at 100 mg/kg, po after 7 hrs. Type of data set: functional. The gist of the method: as §1
The test system of data set [27] is Rattus norvegicus. Nature of the data set: Antipyretic activity against LPS-induced pyresis in Wistar rat assessed as change in rectal temperature at 100 mg/kg, po after 5 hrs. It is filed as functional. In outline: as §1
In data set [28] the test system is Rattus norvegicus. Nature of the data set: Antiinflammatory activity in Wistar rat assessed as inhibition of carrageenan-induced paw edema at 10 mg/kg, after 1 hr. It is filed as functional. In outline:
as §6

For data set [29], the system named is Rattus norvegicus. Put plainly: Antiarthritic activity against adjuvant-induced arthritis in Wistar rat assessed as inhibition of paw edema at 10 mg/kg, po on day 13. Type of data set: functional. The conditions noted are these: 312 h. In outline: as §3
Data set [30] deals with Rattus norvegicus. Nature of the data set: Antiarthritic activity against adjuvant-induced arthritis in Wistar rat assessed as inhibition of paw edema at 10 mg/kg, po on day 8. It is filed as functional. The conditions noted are these: 192 h. In outline: as §3

`CC(=O)Oc1ccccc1C(=O)O` [ASPIRIN]: the Activity with Rattus norvegicus [1] was 0.11 °C; in the data set on Rattus norvegicus [2] it was -0.43 °C; in the data set with Rattus norvegicus [4], -1.45 °C; with Rattus norvegicus [5], 0.25 °C; in the data set with Rattus norvegicus [6], -0.51 °C; in the data set on Rattus norvegicus [7] it was 0.2 °C. The results for the Activity with Mus musculus [8] and with Rattus norvegicus [9] were 13.33 and 0.31 °C, respectively. Besides, the inhibition in vivo at 10 mg/kg with Mus musculus [3] worked out at 61.5%.

Take `COc1ccc2c(c1)c(CC(=O)O)c(C)n2C(=O)c1ccc(Cl)cc1` [INDOMETHACIN]: the inhibition in vivo at 10 mg/kg was 37.5% in the data set on Rattus norvegicus [10]; 13.3% in the data set on Rattus norvegicus [11]; 58% in the data set filed under Rattus norvegicus [14]; 48.1% with Rattus norvegicus [18]; 65.2% in the data set on Rattus norvegicus [21]; 57.8% with Rattus norvegicus [24]. In addition, the inhibition in vivo at 10 mg/kg with Rattus norvegicus [28] amounted to 50%; in the data set on Rattus norvegicus [29] it was 46.5%; in the data set with Rattus norvegicus [30], 43.9%. Also, the Activity in the data set on Rattus norvegicus [12] is 0.22 degrees C; in the data set on Rattus norvegicus [15] it was -1.03 °C; in the data set with Rattus norvegicus [17], -0.11 °C; with Rattus norvegicus [19] it was -0.39 °C; in the data set on Rattus norvegicus [20], 5.68 g; with Mus musculus [23], 16.83. The figures for the Activity with Rattus norvegicus [25], in the data set on Rattus norvegicus [26] and with Rattus norvegicus [27] were 0.35 °C, 0.55 °C and 0.3 °C, respectively. For the same compound, the values for the UI in the data set with Rattus norvegicus [13] and in the data set on Rattus norvegicus [16] were 31.37 and 42, respectively. Also, the inhibition in vivo at 100 mg/kg in the data set on Mus musculus [22] came out at 51.5%.
